This is an account of results in ChEMBL document CHEMBL3046880, “Syntheses and herbicidal activities of novel triazolinone derivatives” (J Agric Food Chem, 2008).

Common to all, as to format: functional
In one experiment the test system is Echinochloa crus-galli. The experiment can be described thus: Herbicidal activity against Echinochloa crus-galli (barnyard grass) assessed as growth inhibition at 150 g of active ingredient/ha administered using post-emergence treatment measured 15 days post treatment protocol under greenhouse conditions. The procedure, abridged: (§1)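 Test agents were formulated as 100 g/L emulsified concentrates (DMF solvent, TW-80 emulsifier), diluted with water and sprayed postemergence on pot-grown weeds. Seeds were sown 1-3 cm deep in clay soil (pH 6.5, 1.6% organic matter, 37.3% clay, CEC […]) and grown at 15–30 °C in a greenhouse. Dicots were treated at the two-leaf stage. Untreated and DMF-treated plants served as controls. Activity was scored visually 15 days after treatment.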

For a further experiment, the system named is Brassica juncea. The experiment can be described thus: Herbicidal activity against Brassica juncea assessed as growth inhibition at 150 g of active ingredient/ha administered using post-emergence treatment measured 15 days post treatment protocol under greenhouse conditions. The procedure, abridged:
as §1

Another experiment deals with Amaranthus retroflexus. The experiment can be described thus: Herbicidal activity against Amaranthus retroflexus assessed as growth inhibition at 150 g of active ingredient/ha administered using post-emergence treatment measured 15 days post treatment protocol under greenhouse conditions. The procedure, abridged: as §1
The subject of the next experiment is Digitaria sanguinalis. The experiment can be described thus: Herbicidal activity against Digitaria sanguinalis (hairy crabgrass) assessed as growth inhibition at 150 g of active ingredient/ha administered using post-emergence treatment measured 15 days post treatment protocol under greenhouse conditions. The procedure, abridged: as §1
The subject of another experiment is Chenopodium album. The experiment can be described thus: Herbicidal activity against Chenopodium album assessed as growth inhibition at 150 g of active ingredient/ha administered using post-emergence treatment measured 15 days post treatment protocol under greenhouse conditions. The procedure, abridged:
as §1

The subject of another experiment is Setaria viridis. The experiment can be described thus: Herbicidal activity against Setaria viridis (green foxtail) assessed as growth inhibition at 150 g of active ingredient/ha administered using post-emergence treatment measured 15 days post treatment protocol under greenhouse conditions. The procedure, abridged:
as §1

On to `Cc1nn(-c2cc(N3C(=O)c4ccccc4C3=O)c(Br)cc2F)c(=O)n1C(F)F`, for which the “growth inhibition (GI)” value is 50% in the experiment on Echinochloa crus-galli; more than 80% in the experiment with Brassica juncea; 100% with Amaranthus retroflexus; more than 80% with Digitaria sanguinalis; more than 80% in the experiment on Chenopodium album; more than 80% with Setaria viridis.
Take `Cc1nn(-c2cc(N3C(=O)c4ccccc4C3=O)c(Cl)cc2Cl)c(=O)n1C(F)F`: the “growth inhibition (GI)” value is listed as 50% with Echinochloa crus-galli; less than 50% in the experiment on Brassica juncea; 100% with Amaranthus retroflexus; 50% with Digitaria sanguinalis; 100% in the experiment on Chenopodium album; 50% in the experiment on Setaria viridis.
For `Cc1nn(-c2cc(N3C(=O)c4ccccc4C3=O)c(F)cc2Br)c(=O)n1C(F)F`, the “growth inhibition (GI)” value in the experiment on Echinochloa crus-galli, in the experiment on Brassica juncea, with Amaranthus retroflexus, with Digitaria sanguinalis, in the experiment with Chenopodium album and in the experiment on Setaria viridis was less than 50% each time.
As to `Cc1nn(-c2cc(N3C(=O)c4ccccc4C3=O)ccc2Cl)c(=O)n1C(F)F`, the “growth inhibition (GI)” value with Echinochloa crus-galli, in the experiment with Brassica juncea, with Amaranthus retroflexus, with Digitaria sanguinalis, in the experiment with Chenopodium album and in the experiment with Setaria viridis was less than 50% in each case.
Consider `Cc1nn(-c2cc(N3C(=O)C4=C(CCCC4)C3=O)c(Br)cc2F)c(=O)n1C(F)F`, for which the “growth inhibition (GI)” value with Echinochloa crus-galli is on record as 50%; in the experiment with Brassica juncea, less than 50%; in the experiment on Amaranthus retroflexus, 100%; with Digitaria sanguinalis it was 50%; in the experiment with Chenopodium album, 100%; in the experiment with Setaria viridis, 50%.
Take `Cc1nn(-c2cc(N3C(=O)C4=C(CCCC4)C3=O)c(Cl)cc2Cl)c(=O)n1C(F)F`: the “growth inhibition (GI)” value is listed as 50% with Echinochloa crus-galli; less than 50% in the experiment with Brassica juncea; 100% with Amaranthus retroflexus; 50% with Digitaria sanguinalis; 100% with Chenopodium album; 50% in the experiment on Setaria viridis.
Consider `Cc1nn(-c2cc(N3C(=O)C4=C(CCCC4)C3=O)c(F)cc2Br)c(=O)n1C(F)F`, for which the “growth inhibition (GI)” value is less than 50% in the experiment on Echinochloa crus-galli; 50% with Brassica juncea; 50% in the experiment with Amaranthus retroflexus; less than 50% in the experiment on Digitaria sanguinalis; less than 50% with Chenopodium album; less than 50% with Setaria viridis.
Turning to `Cc1nn(-c2cc(N3C(=O)C4=C(CCCC4)C3=O)ccc2Cl)c(=O)n1C(F)F`, the “growth inhibition (GI)” value in the experiment on Echinochloa crus-galli, with Brassica juncea, with Amaranthus retroflexus, in the experiment on Digitaria sanguinalis, in the experiment on Chenopodium album and with Setaria viridis was less than 50% in each case.
For the compound `Cc1nn(-c2cc(N3C(=O)C4CCCCC4C3=O)c(Br)cc2F)c(=O)n1C(F)F` (stereo not given), the “growth inhibition (GI)” value came out at 50% in the experiment with Echinochloa crus-galli; 50% in the experiment with Brassica juncea; 100% in the experiment with Amaranthus retroflexus; 50% with Digitaria sanguinalis; 100% in the experiment with Chenopodium album; 50% with Setaria viridis.
For `Cc1nn(-c2cc(N3C(=O)C4CCCCC4C3=O)c(Cl)cc2Cl)c(=O)n1C(F)F` (stereo not given), the “growth inhibition (GI)” value in the experiment on Echinochloa crus-galli is less than 50%; with Brassica juncea it was less than 50%; in the experiment with Amaranthus retroflexus it was 100%; in the experiment with Digitaria sanguinalis it was less than 50%; in the experiment on Chenopodium album it was more than 80%; in the experiment on Setaria viridis, less than 50%.
As to `Cc1nn(-c2cc(N3C(=O)C4CCCCC4C3=O)c(F)cc2Br)c(=O)n1C(F)F` (stereo not given), the “growth inhibition (GI)” value in the experiment on Echinochloa crus-galli is given as less than 50%; in the experiment on Brassica juncea, 50%; in the experiment on Amaranthus retroflexus it was less than 50%; with Digitaria sanguinalis, less than 50%; with Chenopodium album, 50%; with Setaria viridis, less than 50%.
In the case of `Cc1nn(-c2cc(N3C(=O)C4CCCCC4C3=O)ccc2Cl)c(=O)n1C(F)F` (stereo not given), the “growth inhibition (GI)” value in the experiment on Echinochloa crus-galli, with Brassica juncea, in the experiment with Amaranthus retroflexus, in the experiment with Digitaria sanguinalis, in the experiment with Chenopodium album and with Setaria viridis was less than 50% throughout.
Turning to `Cc1nn(-c2cc(NC(=O)Nc3ccccc3)ccc2Cl)c(=O)n1C(F)F`, the “growth inhibition (GI)” value with Echinochloa crus-galli, in the experiment with Brassica juncea, with Amaranthus retroflexus, with Digitaria sanguinalis, in the experiment with Chenopodium album and with Setaria viridis was less than 50% throughout.
In the case of `Cc1nn(-c2cc(NC(=O)Nc3ccc(Cl)cc3)ccc2Cl)c(=O)n1C(F)F`, the “growth inhibition (GI)” value in the experiment on Echinochloa crus-galli, with Brassica juncea, in the experiment with Amaranthus retroflexus, with Digitaria sanguinalis, in the experiment on Chenopodium album and in the experiment on Setaria viridis was less than 50% in each case.
As to `Cc1nn(-c2cc(NC(=O)Nc3ccccc3)c(Br)cc2F)c(=O)n1C(F)F`, the “growth inhibition (GI)” value with Echinochloa crus-galli, with Brassica juncea, with Amaranthus retroflexus, with Digitaria sanguinalis, with Chenopodium album and in the experiment with Setaria viridis was less than 50% each time.
As for `Cc1nn(-c2cc(NC(=O)Nc3ccc(Cl)cc3)c(Br)cc2F)c(=O)n1C(F)F`, the “growth inhibition (GI)” value in the experiment with Echinochloa crus-galli, in the experiment on Brassica juncea, with Amaranthus retroflexus, with Digitaria sanguinalis, in the experiment with Chenopodium album and with Setaria viridis was less than 50% each time.
For the compound `Cc1nn(-c2cc(NC(=O)Nc3ccccc3)c(F)cc2Br)c(=O)n1C(F)F`, the “growth inhibition (GI)” value with Echinochloa crus-galli, with Brassica juncea, in the experiment on Amaranthus retroflexus, in the experiment on Digitaria sanguinalis, in the experiment on Chenopodium album and with Setaria viridis was less than 50% throughout.
Take `Cc1nn(-c2cc(NC(=O)Nc3ccc(Cl)cc3)c(F)cc2Br)c(=O)n1C(F)F`: the “growth inhibition (GI)” value in the experiment on Echinochloa crus-galli, with Brassica juncea, in the experiment with Amaranthus retroflexus, in the experiment on Digitaria sanguinalis, in the experiment with Chenopodium album and in the experiment on Setaria viridis was less than 50% each time.
Take `Cc1nn(-c2cc(NC(=O)Nc3ccccc3)c(Cl)cc2Cl)c(=O)n1C(F)F`: the “growth inhibition (GI)” value with Echinochloa crus-galli, in the experiment on Brassica juncea, in the experiment with Amaranthus retroflexus, in the experiment on Digitaria sanguinalis, with Chenopodium album and in the experiment with Setaria viridis was less than 50% each time.
With `Cc1nn(-c2cc(NC(=O)Nc3ccc(Cl)cc3)c(Cl)cc2Cl)c(=O)n1C(F)F`, the “growth inhibition (GI)” value in the experiment on Echinochloa crus-galli, in the experiment with Brassica juncea, in the experiment with Amaranthus retroflexus, in the experiment with Digitaria sanguinalis, in the experiment on Chenopodium album and with Setaria viridis was less than 50% throughout.
